Assays:
[1] = Inhibition of CDK4/cyclin D expressed in baculovirus infected insect Sf21 cells using [gamma-P32]ATP and histone H1 as substrate after 10 mins by radiometric assay
How it was run: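 20 µL reactions in 50 mM Tris-HCl with 10 µM ATP, 0.2 µCi [γ-32P]ATP, 10 mM MgCl2, 5 mM DTT, 4 µg histone H1 substrate; 10 min with inhibitor, stopped with 30% phosphoric acid. Spotted on P81 paper, washed five times in 10 mM Tris-HCl pH 8.0/0.1 M NaCl, radioactivity imaged; IC50 = concentration giving 50% inhibition.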

[2] = target: Cyclin-dependent kinase 2/cyclin A (Homo sapiens, UniProt P24941); experiment: Inhibition of CDK2/cyclin A expressed in baculovirus infected insect Sf21 cells using [gamma-P32]ATP and histone H1 as substrate after 10 mins by radiometric assay
[3] = target: Epidermal growth factor receptor (Homo sapiens, UniProt P00533); experiment: Inhibition of human EGFR
How it was run: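 Kinase activity measured with the C-terminal human EGFR tyrosine kinase domain; IC50 taken as the inhibitor concentration giving 50% inhibition.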

A-431 = experiment: Growth inhibition of human A431 cells after 2 days by SRB assay; assay type: functional; conditions: A-431, 48 h
How it was run: (§1)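 Cells kept in RPMI 1640 with 10% FBS at 37 °C, 5% CO2; 1000 cells/well plated, compounds added next day at various concentrations for two days. Fixed with 4% formalin, stained with 0.1% sulforhodamine B, dye eluted in 0.1 M Tris/HCl pH 8.0, absorbance at 520 nm. Triplicate, averaged; 0% = treatment-time absorbance, 100% = untreated two-day growth; GI50 = 50% growth inhibition.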

SNU-638 = experiment: Growth inhibition of human SNU638 cells after 2 days by SRB assay; assay type: functional; conditions: SNU-638, 48 h; how it was run: as §1
HCT116 (Homo sapiens) = experiment: Growth inhibition of human HCT116 cells after 2 days by SRB assay; conditions: HCT116, 48 h

Sequence of Epidermal growth factor receptor (P00533 whole entry, the tested form may be a part): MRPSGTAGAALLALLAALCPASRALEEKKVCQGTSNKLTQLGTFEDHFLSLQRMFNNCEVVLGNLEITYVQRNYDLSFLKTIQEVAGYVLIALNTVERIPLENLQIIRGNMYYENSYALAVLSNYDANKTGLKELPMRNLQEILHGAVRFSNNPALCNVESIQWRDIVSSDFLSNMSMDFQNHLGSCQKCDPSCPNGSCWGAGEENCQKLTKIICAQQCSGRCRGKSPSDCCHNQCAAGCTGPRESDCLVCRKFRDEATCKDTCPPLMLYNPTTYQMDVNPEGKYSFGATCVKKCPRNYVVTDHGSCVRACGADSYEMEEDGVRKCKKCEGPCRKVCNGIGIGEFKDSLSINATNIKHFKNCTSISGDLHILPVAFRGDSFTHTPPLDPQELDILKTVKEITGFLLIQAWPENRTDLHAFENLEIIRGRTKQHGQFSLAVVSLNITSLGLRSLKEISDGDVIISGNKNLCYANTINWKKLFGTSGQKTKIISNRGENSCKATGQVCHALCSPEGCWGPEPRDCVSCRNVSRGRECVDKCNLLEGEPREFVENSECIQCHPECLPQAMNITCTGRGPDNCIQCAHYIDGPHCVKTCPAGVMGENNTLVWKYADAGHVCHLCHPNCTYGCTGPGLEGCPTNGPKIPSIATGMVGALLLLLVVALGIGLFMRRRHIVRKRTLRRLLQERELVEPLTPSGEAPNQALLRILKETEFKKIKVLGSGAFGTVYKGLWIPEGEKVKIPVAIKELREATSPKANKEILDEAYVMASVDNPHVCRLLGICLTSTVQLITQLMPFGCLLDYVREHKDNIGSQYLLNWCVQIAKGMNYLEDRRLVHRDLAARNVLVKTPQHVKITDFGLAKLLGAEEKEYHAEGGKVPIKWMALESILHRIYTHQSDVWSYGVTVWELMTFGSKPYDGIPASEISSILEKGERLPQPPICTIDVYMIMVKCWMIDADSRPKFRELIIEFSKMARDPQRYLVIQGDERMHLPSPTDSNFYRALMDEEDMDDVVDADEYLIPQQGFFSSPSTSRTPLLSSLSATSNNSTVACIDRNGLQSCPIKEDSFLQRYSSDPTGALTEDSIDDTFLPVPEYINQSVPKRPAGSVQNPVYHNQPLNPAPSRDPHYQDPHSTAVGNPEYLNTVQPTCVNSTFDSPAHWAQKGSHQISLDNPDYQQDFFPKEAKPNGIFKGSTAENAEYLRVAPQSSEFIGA

Row | Compound | IC50 [2] | IC50 [3] | GI50 (A-431) | GI50 (SNU-638) | GI50 (HCT116 (Homo sapiens)) | IC50 [1]
1 | CC[C@H](CO)Nc1nc(NCc2ccccc2)c2ncn(C(C)C)c2n1 [SELICICLIB] |  |  |  |  |  | 15 µM
2 | COc1cccc2c1C(=O)c1c(O)c3c(c(O)c1C2=O)C[C@@](O)(C(=O)CO)C[C@@H]3O[C@H]1C[C@H](N)[C@H](O)[C@H](C)O1 [DOXORUBICIN] |  |  | 0.18 µM |  | 0.13 µM | 
3 | Nc1scc2c1c(NCCO)nc1nc(NCCO)nc(N)c12 | 0.09 µM | 66.1 µM | 4.6 µM | 2.57 µM | 11.4 µM | > 48 µM
4 | Nc1scc2c1c(Nc1ccc(S(N)(=O)=O)cc1)nc1ncnc(N)c12 | 36.3 µM | 29.5 µM | 3.94 µM | 2.56 µM | 8.89 µM | > 120 µM
5 | Cc1c(C#N)c(NCCO)nc2nc(NCCO)nc(N)c12 | 3.8 µM | 47.9 µM | 31.9 µM | 18.2 µM | 20.1 µM | 10 µM
6 | Cc1c(C#N)c(Nc2ccc(S(N)(=O)=O)cc2)nc2ncnc(N)c12 | 10 µM | > 100 µM | 2.94 µM | 6.2 µM | 16.6 µM | 16 µM
7 | Cn1cnc2c(NCc3ccccc3)nc(NCCO)nc21 [OLOMOUCINE] |  |  | 16.6 µM | 16.6 µM | 12.1 µM | 45 µM
8 | N#Cc1cc2c(N)ncnc2nc1Nc1ccc(S(N)(=O)=O)cc1 | 0.3 µM | > 100 µM | 7.8 µM | 7.57 µM | 19.3 µM | 13 µM
9 | N#Cc1cc2c(N)nc(NCCO)nc2nc1NCCO | 6.3 µM | > 100 µM | 6.25 µM | 7.95 µM | 10.9 µM | 28 µM

The next lines start with results.

Row | IC50 [2] | IC50 [3] | GI50 (A-431) | GI50 (SNU-638) | GI50 (HCT116 (Homo sapiens)) | Compound | IC50 [1]
10 | 3.1 µM | > 100 µM | > 100 µM | 17.1 µM | 38.2 µM | Cc1c(C#N)c(Nc2ccc(S(N)(=O)=O)cc2)nc2nc(NCCO)nc(N)c12 | 95 µM
11 | 8.1 µM | > 100 µM | 21.9 µM | 26.1 µM | 47.7 µM | Nc1scc2c1c(Nc1ccc(S(N)(=O)=O)cc1)nc1nc(NCCO)nc(N)c12 | 44 µM
12 | 0.5 µM | > 100 µM | 54.3 µM | 18.3 µM | 6.46 µM | Nc1scc2c1c(NCCO)nc1ncnc(N)c12 | 29 µM
13 | 29.5 µM | > 100 µM | 5.06 µM | 2.58 µM | 4.1 µM | Cc1c(C#N)c(NCCO)nc2ncnc(N)c12 | 36 µM
14 | 0.9 µM | > 100 µM | 36.3 µM | 35.8 µM | 48.2 µM | N#Cc1cc2c(N)nc(NCCO)nc2nc1Nc1ccc(S(N)(=O)=O)cc1 | 120 µM
15 | 29.5 µM | 93.3 µM | 26.6 µM | 20.8 µM | 4.5 µM | N#Cc1cc2c(N)ncnc2nc1NCCO | > 200 µM

Source: ChEMBL document CHEMBL1909587, “Design, synthesis and biological study of novel pyrido[2,3-d]pyrimidine as anti-proliferative CDK2 inhibitors” (Eur J Med Chem, 2011)
